Results from different studies.
Compare with care: the assays were run in different laboratories.
Cell line: CAKI-1
Observed: cell growth or viability

Compound | technique | concentration | time | endpoint | result
O=C1Nc2ccccc2C1=NNc1nnc2n1N=C(c1ccccc1)CS2 | SRB | 10 µM | – | inhibition | 21%
COc1ccc(C(=O)/C=C/c2cccc(Cl)c2Cl)cc1S(N)(=O)=O | SRB | 10 µM | – | inhibition | 106%
CC(=O)OC[C@H]1O[C@@H]([S-])[C@H](OC(C)=O)[C@@H](OC(C)=O)[C@@H]1OC(C)=O.CCP(CC)CC.[Au+] | resazurin | – | – | IC50 | 2.29 µM
[Cl-].[Cl-].[Ti+4].c1cc[cH-]c1.c1cc[cH-]c1 | XTT | – | 24 h | IC50 | > 200 µM
CC(C)C[C@H](NC(=O)[C@H](Cc1ccccc1)NC(=O)c1cnccn1)B(O)O | ATP luminescence | – | – | IC50 | 0.01 µM
COc1ccc(-c2ccc(-c3ccc(C(=N)N)nc3)s2)cc1Cl | – | – | – | GI50 | 1.74 µM
COc1ccc(C(=O)/C=C/c2cc3c(cc2Br)OCO3)cc1S(N)(=O)=O | SRB | – | 48 h | GI50 | 4.6 µM
S=C([S][Au-][P+](CCCCCC[P+]([Au-][S]C(=S)n1cccn1)(c1ccccc1)c1ccccc1)(c1ccccc1)c1ccccc1)n1cccn1 | – | – | – | GI50 | 7.15 µM
COc1cc(Nc2nccc(-c3cnn4nc(OC)ccc34)n2)cc(C(F)(F)F)c1 | ATP luminescence | – | – | IC50 | 0.31 µM
COc1ccc(-c2ccc(-c3ccc(C(=N)N)nc3)s2)cc1 | – | – | – | GI50 | 1.64 µM
Cc1cc(C)n(C(=S)[S][Au][PH](CCCCCC[PH]([Au][S]C(=S)n2nc(C)cc2C)(c2ccccc2)c2ccccc2)(c2ccccc2)c2ccccc2)n1 | – | – | – | GI50 | 2.16 µM
